Test results taken from ChEMBL document CHEMBL4513216, “Probing the Open Global Health Chemical Diversity Library for Multistage-Active Starting Points for Next-Generation Antimalarials” (ACS Infect Dis, 2020).

Assay: Toxicity liver stage against HepG2, at 10uM
Assay type: cell-based
Parameters: test concentration 10 uM, cell line HepG2-A16-CD81EGFP
Settings: human, HepG2-A16-CD81EGFP cells; read-out: INHIBITION
Outline: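 Uninfected HepG2-A16-CD81EGFP cells, 3 × 10^3 per well, 1536-well, plated on prespotted compound at 10 μM final, parasite-free screening media added to match infected plates; puromycin 10 μM positive, DMSO 0.5% negative; run in parallel with 48 h PbLuc assay at 37 °C, 5% CO2; viability by CellTiter-Glo luminescence, normalized to controls.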

| SMILES | cytotoxicity at 10 µM [%] |
| --- | --- |
| CCOC(=O)C1CCCCN1Cc1c[nH]nc1-c1ccc(F)cc1F (stereo unspecified) | -0.545 |
| COCCNC(=O)[C@H]1CN2CCC1C[C@@H]2Cn1cc(C(C)(C)C)nn1 (stereo partly specified) | 7.95 |
| CC(C)(O)c1cc(CC2(NCC3CCCCC3)COC2)no1 | 0.0962 |
| CN1CCCC1CCNC(=O)Nc1ccccc1 (stereo unspecified) | 0.238 |
| COc1ccccc1C(=O)N1CC(=O)N(Cc2ccco2)CC(O)C1 (stereo unspecified) | 4.45 |
| COCCNC(=O)Cn1cc(OCc2ccc(F)cc2)c(=O)cc1CO | 2.73 |
| Cc1ccc(C)c(S(=O)(=O)NCCOc2ccc3nnc(C)n3n2)c1 | -11.3 |
| CCN1CCNC(=O)C12CCN(S(=O)(=O)c1ccc(F)cc1)CC2 | 1.17 |
| COc1ccc(C[C@H]2CN(C(=O)c3ncccn3)CC[C@@H]2OC)cc1 | 4.65 |
| O=c1[nH]nc2nc(N3CCOCC3)ccn12 | -5.08 |
| COc1ccc(NC(=O)CSc2ccc3nncn3n2)c(OC)c1 | 3.94 |
| O=C(CSC1CCc2ccccc2NC1=O)NCc1ccccc1 (stereo unspecified) | 6.37 |
| NC(=O)c1ccc(NC(=O)Cn2cc(-c3ccccc3)ncc2=O)cc1 | 4.6 |
| O=C(Cc1csc(-c2ccc(Cl)cc2)n1)NC(C(=O)O)c1ccccc1 (stereo unspecified) | 4.91 |
| COc1cc(OC)c(C2SCC(=O)Nc3n[nH]cc32)cc1OC (stereo unspecified) | -6.08 |
| CCn1nc(C)c2ncnc(N3CCCC(C)C3)c21 (stereo unspecified) | 9.18 |
| COCC(=O)N1Cc2nc3c(C)c(-c4cccs4)nn3c(O)c2C1 | -4.81 |
| CN1C[C@H](c2ccccc2)[C@H]2CN(C(=O)Cc3ccc(O)cc3)CC[C@H]21 | 8.14 |
| CC(=O)N1CCCC1CCc1ccnc(-c2cncnc2)c1 (stereo unspecified) | 1.24 |
| Nc1nc(N)c2c(n1)OC1(CCN(C(=O)CC3CCCNC3)CC1)C2 (stereo unspecified) | 5.03 |
| CN(Cc1ccc(F)cc1)[C@@H]1CN(S(=O)(=O)N(C)C)C[C@H]1O | -1.34 |
| CCN(CCCc1ccccc1)CC1(C)Cc2c(N)nc(N)nc2O1 (stereo unspecified) | 0.822 |
| CCC(=O)N1CCC(Cc2ccccc2-c2cccc(C)c2)(C(N)=O)C1 (stereo unspecified) | -27.5 |

| SMILES | cytotoxicity at 10 µM [%] |
| --- | --- |
| Cc1noc(C)c1-c1cncc(C2CCCN2Cc2cn(C)cn2)n1 (stereo unspecified) | -20.4 |
| Cc1cc(N2CCCC2c2nccnc2C)ncn1 (stereo unspecified) | -20.8 |
| CC(=O)N1CCC(c2nccnc2-c2ccc(F)c(F)c2)CC1 | -19.1 |
| Nc1nc2nc(C3CCCN(C(=O)c4cnccn4)C3)ccc2s1 (stereo unspecified) | -16 |
| CN(C)c1cc(C(F)(F)F)cc(-c2ccc(C(=O)O)cc2)n1 | 9.15 |
| CC(=O)Nc1ccc(SCC(O)COCc2ccco2)cc1 (stereo unspecified) | 8.45 |
| Cc1nc(CCCC(=O)Nc2cccc(N3CCNC3=O)c2)cs1 | -2.26 |
| COCC1CCN(CCOc2ccc(C#N)cc2OC)CC1 | 4.11 |
| O=S(=O)(Cc1ccccc1Cl)CC(O)CO (stereo unspecified) | 6.44 |
| CC(=O)N1CCCN(Cc2csc(C)n2)c2ccccc21 | 0.00333 |
| NC(=O)COc1cccc(Cn2cc(Br)cn2)c1 | 1.98 |
| COc1ccc(Br)c(NC(=O)NCc2cnn(C)c2)c1 | 6.91 |
| CC(C)(C)c1noc(CN2CCCc3cc(OC(F)(F)F)ccc32)n1 | -0.813 |
| CC(NC(=O)CN1C=Nc2ccccc2S1(=O)=O)C1CC1 (stereo unspecified) | 4.53 |
| Fc1ccc(C2(NCc3noc(C4CC4)n3)CCC2)cc1 | -0.304 |
| CC(C)c1noc(CCCC(=O)Nc2cccc(F)c2)n1 | 7.01 |
| Cc1nc(CN2CCCN(C(=O)CC(C)n3cccc3)CC2)cs1 (stereo unspecified) | -6.25 |
| CCc1ccc(CC(=O)N2CCN(c3nccn3C)CC2)cc1 | -0.647 |
| CN(C(=O)CNCCn1cccn1)C1(C#N)CCCCC1 | 2.04 |
| Cc1cccc(CNC2(CCO)CCOCC2)c1C | -14.9 |
| Cc1ccc(C(=O)N(C)Cc2c(C)noc2C)c(=O)[nH]1 | -8.2 |
| CCc1noc(CC)c1CNC(=O)Nc1ccc2[nH]nnc2c1 | 6 |
| CCN(C(=O)CN1CCC(c2cc3ccccc3[nH]2)CC1)C1CC1 | 0.99 |

| SMILES | cytotoxicity at 10 µM [%] |
| --- | --- |
| CCN(C(=O)C(C)S(=O)(=O)Cc1nc(C)no1)c1ccccc1 (stereo unspecified) | 4.03 |
| O=C(Nc1cccc(OCC(F)F)n1)c1ccncc1 | -6.02 |
| CC(CO)NC(=O)c1ccc(NCc2cc(C#N)ccc2F)cc1 (stereo unspecified) | 1.98 |
| Cc1ccc(CNC(=O)c2oc3ccccc3c2CN(C)C)n1C | 0.521 |
| N#Cc1cc(NC(=O)C2CC=CC2)ccc1N1CCC(O)CC1 | -9.29 |
| Cc1ccc(F)cc1S(=O)(=O)N(C)CC(N)=O | -12.6 |
| O=C1CC(c2ccncc2)C2(CCN(Cc3nccs3)CC2)N1 (stereo unspecified) | 4.8 |
| COCC(=O)N1CC[C@@H]2O[C@@H](COCc3csc(C)n3)CC[C@@H]21 | 3.24 |
| Cn1c(CN2CCN(c3cccnc3)CC2)cc2ccccc21 | 5.33 |
| Cc1nc(N(C)C)nc(NCCc2cnccn2)c1C | -1.22 |
| Cc1c(C2c3nc[nH]c3CCN2CCOCc2ccccc2)cnn1C (stereo unspecified) | 0.838 |
| O=C(c1ccccn1)N1CCC(c2nccn2Cc2ccncc2)CC1 | 1.94 |
| CCC[C@@H]1CN(c2ncnc3sccc23)C[C@H]1NS(C)(=O)=O | -1.25 |
| CN(CCc1cnn(C)c1)C(=O)Cn1c(=O)[nH]c2ccccc21 | 4.5 |
| CN(C)C(=O)NCc1cc2n(n1)CCCN(CC1CCCNC1)C2 (stereo unspecified) | -4.07 |
| N#CC1(C(=O)N2C[C@H](Nc3ccnc(N)n3)[C@@H](C3CC3)C2)CCOCC1 | -1.2 |
| CCCn1ccnc1CN1CCC(Oc2cccc(F)c2)(C(=O)O)CC1 | 1 |
| Cc1nc(N(C)C)ncc1C(=O)N[C@@H]1CCc2ccccc21 | 5.77 |
| CN(C)CCN(C)C[C@@H]1CN(C(=O)NC2CCCC2)C[C@@H]1CO | 1.35 |
| CC(c1cccs1)N(C)C(=O)c1cc(CN(C)Cc2ccccc2)on1 (stereo unspecified) | 5.44 |
| COCCC1CN(Cc2cn(CCC(N)=O)c3ccccc23)CCO1 (stereo unspecified) | -3.15 |
| COc1cc(C)c(C)cc1S(=O)(=O)N(C)CC(=O)Nc1ccon1 | 2.74 |
| O=S(=O)(c1cc(F)ccc1F)N1CCCC1c1ccco1 (stereo unspecified) | 11.2 |

| SMILES | cytotoxicity at 10 µM [%] |
| --- | --- |
| O=C(c1cnc(Nc2ccccc2)nc1)N1CCS(=O)(=O)CC1 | -1.01 |
| O=C1CC(c2cccs2)c2snc(C(=O)O)c2N1 (stereo unspecified) | -11.1 |
| CC(=O)N1CCC(C(=O)N(C)[C@@H]2CCC[C@@H](N3CCCC3)[C@@H]2O)CC1 | -0.156 |
| O=C(c1cnco1)N1CCCC(Cc2nccs2)C1 (stereo unspecified) | 4.84 |
| Cc1ccc(CNC(=O)Nc2nncs2)cn1 | -9.12 |
| Cc1ccc(-c2nc(CN3CCN(CCO)CC3)co2)cc1 | -23.7 |
| CC(NC(=O)NCCCn1cncn1)c1ccc2c(c1)CC(=O)N2 (stereo unspecified) | -8.01 |
| Cc1nc(C2CCCN2Cc2nc(C3CC3)no2)no1 (stereo unspecified) | -12.7 |
| CCC(=O)N1CCN(C(=O)Cn2cccn2)CC1 | 0.661 |
| CCOc1ccccc1C(CC(=O)Nc1ccncc1)NC(C)=O (stereo unspecified) | -12.6 |
| Cc1nc(CN(C)C2CCN(CCCOc3ccccc3C)C2)no1 (stereo unspecified) | 2.24 |
| Cc1ncsc1CNc1cc(N2CCCC2CO)ncn1 (stereo unspecified) | -12.5 |
| CCn1ccnc1CN1CCCN(C(=O)Cc2ccc(F)cc2)CC1 | -15.8 |
| CC(C)c1nc2c(n1C)CCN(CC(=O)Nc1ccnn1C(C)C)C2 | -1.3 |
| CC(C(=O)NCc1ccc(N2CCNC(=O)C2)cc1)n1cncn1 (stereo unspecified) | -9.21 |
| CN(Cc1ccco1)C(=O)C1CSCN1C(=O)c1cccnc1 (stereo unspecified) | -5.28 |
| COc1c(CNC2CCN(C(C)(C)C)CC2)c(C(C)C)nn1C | -10.9 |
| CCc1cnc(CN(C)C2CCN(CCc3cccs3)C2)o1 (stereo unspecified) | -16.8 |
| Cc1nc2ccccc2c(=O)n1CCC(=O)N1CCSCC1 | -6.13 |
| c1cnn(CC2CN(Cc3ccc(-n4ccnc4)cc3)CCO2)c1 (stereo unspecified) | -3.12 |
| COc1ncccc1CNC(=O)NCCNC(=O)c1ccco1 | -0.313 |
| Cc1ccc(C(O)CNCCn2cccn2)cc1C (stereo unspecified) | -6.11 |
| Cc1cnn(CCNCc2ccccc2Oc2cccnc2)c1 | 6.33 |

| SMILES | cytotoxicity at 10 µM [%] |
| --- | --- |
| Cc1cnn(CCC(=O)N2CCCN(c3ncccc3C#N)CC2)c1 | 4.11 |
| CCc1noc(CN2CCCC2c2noc(C3CC3)n2)n1 (stereo unspecified) | -3.76 |
| Cn1ccnc1CN1CCN(CC(O)c2ccco2)CC1 (stereo unspecified) | 2.38 |
| CCOc1ccc(CC(CNC(=O)c2occc2C)C(N)=O)cc1 (stereo unspecified) | 5.17 |
| Cn1ccnc1C1(O)CCN(C(=O)CCc2ccccc2)CC1 | 1.37 |
| CNC(=O)C(C)(C)N1CCC[C@H]1C(=O)NCC(C)C | 1.55 |
| COc1ccc(CN2C[C@H]3CC[C@](O)(c4ccc(C)cn4)[C@H]3C2)c(F)c1 | -1.57 |
| O=C1[C@H]2CN(Cc3cccs3)C[C@H]2CN1c1cncnc1 | -13.8 |
| O=C(NC1CC1)[C@@H]1CCO[C@@H]2CCN(C3CCOCC3)C[C@@H]21 | -9.87 |
| c1cn(-c2cnc(C3CCNCC3)cn2)cn1 | -5.72 |
| Cc1nn(C)c(N(C)C)c1CNC1CCc2cc(F)ccc21 (stereo unspecified) | -15.4 |
| Cn1cc(CN2CCC3(CC(=O)N(c4ccc5c(c4)OCO5)C3)C2)cn1 (stereo unspecified) | -4.97 |
| c1cnc(N2CCOCC3(CCCN(CC4CC4)C3)C2)cn1 (stereo unspecified) | -15.8 |
| O=C(CC1CC1)N1CCC2(CCCN(CCOc3ccccc3)C2)C1 (stereo unspecified) | -0.861 |
| CN(C)C(=O)N[C@H]1CN(Cc2ccc3c(c2)OCO3)[C@@H]2CCCO[C@H]12 | 4.32 |
| O=C1COC2(CCN(CC3CCOCC3)CC2)CN1Cc1ccccn1 | -2.76 |
| O=C(CC(F)(F)F)N1C[C@H]2CC[C@@H](C1)N(Cc1ccccc1)C2=O | 7.71 |
| c1ccc(COC2C[C@@H]3CN(Cc4cccnc4)C[C@@H]3C2)cc1 (stereo partly specified) | 2.92 |
| C1CC(CN2C[C@@H]3CC[C@H]2CN(Cc2nnc(C4CC4)o2)C3)C1 | 1.19 |
